High-throughput results as filed in PubChem.
Hits are enriched below; roughly 1.8% of the tested compounds scored in any of these assays.
CHRM4 PAM = potentiates acetylcholine response at human M4 receptor; P08173; CHO-K1 hM4/Gqi5, Fluo-8 calcium fluorescence, ACh EC20; 0% = ACh EC20, 100% = maximal ACh; activation, % at 3 µM; 360,000 compounds, 0.4% hits; AID 624126;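 active = activation above its plate's cutoff, the mean activation of sample wells plus 3 SD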
Target sequence (P08173 whole entry, looked up): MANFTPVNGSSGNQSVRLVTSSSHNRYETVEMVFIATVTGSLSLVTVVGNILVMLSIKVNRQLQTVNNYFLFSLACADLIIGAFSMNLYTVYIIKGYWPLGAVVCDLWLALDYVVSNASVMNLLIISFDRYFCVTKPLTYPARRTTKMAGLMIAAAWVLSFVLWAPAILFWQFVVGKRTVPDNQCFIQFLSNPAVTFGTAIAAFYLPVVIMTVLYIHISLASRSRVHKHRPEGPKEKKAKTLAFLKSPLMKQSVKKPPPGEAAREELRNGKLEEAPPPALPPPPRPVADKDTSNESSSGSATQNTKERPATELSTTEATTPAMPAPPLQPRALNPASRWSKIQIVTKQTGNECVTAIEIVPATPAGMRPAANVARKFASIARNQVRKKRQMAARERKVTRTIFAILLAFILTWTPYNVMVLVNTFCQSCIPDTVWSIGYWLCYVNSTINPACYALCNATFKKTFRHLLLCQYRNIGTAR
M4 ag = agonists of human muscarinic M4 receptor (CHRM4) | P08173 | CHO-K1 hM4/Gqi5, Fluo-8 calcium fluorescence; vehicle 0%, full acetylcholine response 100% | activation, % at 3 µM | 360,000 compounds, 0.14% hits | AID 624127;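 active = activation above the run mean over all test wells plus 3 SD, cut at about 32% in these data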;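 note: peak over basal fluorescence ratio per well then scaled between controls; 0% = DMSO wells and 100% = acetylcholine at EC100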
M5 PAM = potentiates acetylcholine response at human M5 receptor; P08912; CHO-K1 hM5, Fluo-8 calcium, ACh EC20 PAM; 0% = ACh EC20, 100% = ACh EC100; activation, % at 3 µM; 360,000 compounds, 0.3% hits; AID 624038;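 active = activation above the run cutoff, the mean activation of all test compounds plus 3 SD, cut at about 18% in these data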
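Replicates: One well per compound, no replicates | System: Human M5 receptor in CHO-K1 cells | Benchmarks: Low control EC20 acetylcholine (0%), high control EC100 acetylcholine (100%) | Probe or stimulus: Acetylcholine, EC20 level | Times: Fluo-8 loading 80 min at 37 °C plus 30 min room temperature | Signal: Intracellular calcium via Fluo-8 fluorescence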
M5 antag = CHRM5 antagonism in calcium assay. P08912. CHO-hM5 cells, Fluo-8 calcium fluorescence, ACh EC80. inhibition, % at 3 µM. 360,000 compounds, 0.59% hits. AID 624040;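 active = inhibition above a per-plate cutoff, the mean of that plate's test compounds plus 3 SD, cut at about 27% in these data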;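 note: 0% = acetylcholine EC80 with DMSO and 100% = DMSO without agonist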
CHRM5 agonist = CHRM5 agonism in calcium assay. 360,000 compounds, 0.19% hits. CHO-K1 hM5 cells, Fluo-8 calcium fluorescence; 0% DMSO wells, 100% maximal acetylcholine response. P08912. activation, % at 3 µM;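 active = activation above the run's mean over test compounds plus 3 SD, cut at about 23% in these data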;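 note: signal is peak over basal fluorescence ratio across the kinetic read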
CHRM4 antagonist = antagonists of human muscarinic M4 receptor (CHRM4); CHO-hM4 cells, ACh EC80, Fluo-8 calcium fluorescence; inhibition, % at 3 µM; P08173; 360,000 compounds, 0.73% hits;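 active = inhibition above its plate's cutoff, the mean inhibition of sample wells plus 3 SD, cut at about 27% in these data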;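 note: 0% = acetylcholine EC80 with DMSO and 100% = DMSO without agonist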
* marks the source's active call; other numbers are inactive results; ! = a repeat was not active.

SMILES | CHRM4 PAM | M4 ag | M5 PAM | M5 antag | CHRM5 agonist | CHRM4 antagonist
COc1cccc(-c2csc(N3CCN(C(=O)Nc4ccc(Cl)cc4)CC3)n2)c1 | -20.7 | 13.1 | -34.1 | 27.8* | -4.2 | 19.8
CSc1ccc(CN2CCC2(C)C(=O)NCc2ccc3c(c2)OCO3)cc1 (configuration not stated) | 7.0 | 4.3 | -1.2 | -9.8 | -2.1 | -23.8
O=C(Nc1ccc(OC(F)(F)F)cc1)c1cccc(-n2cnnn2)c1 | 5.2 | 11.0 | -4.6 | 2.3 | -1.9 | -2.8
COc1cc(-c2n[nH]c(=S)n2/N=C/c2cccn2C)cc(OC)c1OC | -39.5 | 51.4* | -18.4 | 17.1 | 50.2* | 6.7
CCOc1ccc(NS(=O)(=O)c2ccc(NC(=S)NC(=O)C(C)C)cc2)cc1 | 0.0 | 7.1 | 0.6 | 5.6 | 12.4 | 0.2
C=CCC1(C)C(=O)N(c2ccccc2)c2ccccc21 (configuration not stated) | 0.5 | -2.5 | 1.8 | -4.0 | -2.1 | 1.2
Cc1c(C(=O)NCc2ccc3c(c2)OCO3)sc(=O)n1Cc1cccc(F)c1 | -0.7 | 12.8 | -8.2 | -1.1 | 8.9 | -8.7
COc1ccc(-[n+]2c(C)cc(/C=C3\Sc4ccccc4N3C)cc2C)cc1 | -22.9 | 10.5 | -22.8 | 48.5* | 5.8 | 49.5*
CCC1(CC)NC(=O)N(CC(=O)OCC(=O)Nc2cc(C)ccc2C)C1=O | 18.4* | 1.5 | -0.1 | 1.4 | -1.4 | -12.7
Cc1ncc(CN2CCCC(C(=O)Nc3ccc(-c4cccc(F)c4)cc3)C2)n1C (configuration not stated) | -16.1 | 7.0 | -15.4 | 6.5 | -6.6 | 32.8*
CC(=O)Nc1ccc(C(=O)Nc2cc(C)on2)cc1 | -12.6 | -0.6 | -1.9 | -0.1 | -2.0 | 28.0*
CCN1CCN(C2=C(NS(=O)(=O)c3ccc(NC(C)=O)cc3)C(=O)c3ccccc3C2=O)CC1 | -3.7 | -0.1 | 0.8 | -7.0 | 0.2 | 12.2
CCC(C(=O)OCC(=O)C1(O)CCC2C3CCC4=CC(=O)CCC4(C)C3C(O)CC21C)C(C)C (configuration not stated) | -12.2 | 14.6 | -27.1 | 18.9 | -5.5 | 28.5*
CC(=O)c1ccc(N2CCN(c3ccccc3O)CC2)c([N+](=O)[O-])c1 | -17.3 | 30.7 | -16.1 | 30.7* | 8.0 | 11.5
O=C(Nc1c(C(=O)N2CCC(N3CCCCC3)CC2)oc2ccccc12)c1ccc(F)cc1 | -1.1 | 1.0 | 4.8 | 4.2 | -8.3 | -0.7
O=C(NC(NC(=S)Nc1ccccc1)C(Cl)(Cl)Cl)c1cccc(Cl)c1 (configuration not stated) | -5.0 | 12.5 | -10.1 | 44.4* | 7.4 | 8.7
CC(C)CC(NC(=O)c1ccccc1NC(=O)c1ccccc1)C(=O)O (configuration not stated) | 19.3 | 0.6 | 10.7 | -4.5 | 0.5 | -10.8
c1ccc(-c2nc3ccccc3[nH]2)cc1 | -1.0 | 1.2 | 1.3 | -7.0 | 0.7 | -4.0
Brc1cccc(-c2nc3c4ccccc4ccn3c2Cc2ccsc2)c1 | -7.5 | -1.6 | -2.6 | 4.7 | -2.5 | 6.8
Cc1nn(CC(=O)Nc2ccc(C(=O)N3CCCCC3)cc2)c(=O)c2ccccc12 | -0.9 | -0.3 | -5.4 | -0.3 | -1.7 | 5.6
CCCCn1c(N)c(N(CCOC)C(=O)c2cc3c(s2)CCCCC3)c(=O)[nH]c1=O | 23.8* | 0.9 | -5.6 | 9.7 | -2.5 | -8.4
Cc1ccc(/C=N/NC(=O)NC2CCCCC2)o1 | -6.1 | 2.6 | -11.7 | 3.8 | -1.1 | 8.0
Cc1ccc(OCC(O)CN2C(=O)NC(C)(C)C2=O)c(C)c1 (configuration not stated) | 19.1* | 2.6 | 7.9 | 0.3 | 4.0 | -7.2
CC(c1nc2ccccc2[nH]1)n1c(=O)c(-c2cccnc2)nc2ccccc21 (configuration not stated) | 4.7 | -2.1 | 18.4* | -17.6 | 2.8 | -15.0
O=C(Nc1cccc(F)c1)Nc1cccc(Cl)c1 | -9.1 | 19.6 | -16.4 | 27.7* | 14.1 | 7.6
SMILES | CHRM4 PAM | M4 ag | M5 PAM | M5 antag | CHRM5 agonist | CHRM4 antagonist
CN(C)Cc1csc(NC(=O)Nc2ccccc2C(C)(C)C)n1 | 0.2 | 0.2 | -5.6 | 10.7 | 2.0 | -9.5
FC(F)Sc1ccc(NC(=S)NCC2CCCCC2)cc1 | -24.2 | 6.9 | -17.1 | 39.8* | 1.3 | 12.2
O=C(c1cccc(NS(=O)(=O)c2ccc(F)c(F)c2)c1)N1CCN(C(c2ccccc2)c2ccccc2)CC1 | 31.0* | 1.9 | -4.5 | 8.6 | -1.8 | -8.7
O=Cc1ccc(-n2cncn2)cc1 | -3.7 | 2.1 | -5.4 | 18.4 | -1.0 | 9.1
O=C1C(=O)N(CCN2CCOCC2)C(c2ccncc2)/C1=C(/O)c1ccc2c(c1)OCO2 (configuration not stated) | 4.2 | 0.6 | 0.1 | -3.6 | 0.9 | 6.4
COc1cc(/C=C2/SC(=S)N(Cc3ccccc3)C2=O)cc(Cl)c1O | -12.8 | 15.9 | -5.4 | 32.9* | 7.7 | 17.8
c1ccc2c(c1)OC(CCCN1CCCCC1)c1ccccc1S2 (configuration not stated) | -16.7 | 11.9 | -27.6 | 21.9 | -10.3 | 18.6
O=C(NCC1CCCO1)c1ccccc1 (configuration not stated) | 0.2 | 0.4 | 1.1 | -3.5 | -6.9 | 4.9
O=C(Nc1ccc(Cl)c(Cl)c1)OCc1cccnc1 | -17.0 | 16.9 | -16.3 | 31.2* | 4.8 | 34.2*
Cc1ccccc1SCC(=O)OCC(=O)Nc1sccc1C(N)=O | -12.1 | 18.5 | -19.5 | 39.6* | 8.9 | 30.7*
O=C(O)C1CCC(=O)N(C2CCCCC2)C1c1ccccc1Cl (configuration not stated) | 15.3 | 0.5 | 18.6* | -10.4 | 2.0 | 0.2
Cc1ccc(C)c(/C(O)=C2\C(=O)C(=O)N(CCCn3ccnc3)C2c2cccnc2)c1 (configuration not stated) | 6.2 | 0.2 | 20.2* | 8.3 | -1.3 | -13.1
CCCC#Cc1ccc2c(c1)O[C@H](CN(C)S(=O)(=O)c1cccc(OC)c1)[C@H](C)CN([C@H](C)CO)S2(=O)=O | -1.2 | 4.7 | 3.0 | 4.5 | -0.3 | -7.6
CC(=O)Nc1ccc(-c2ccnc3c2CC(C)(C(=O)Nc2ccc4c(c2)OCO4)O3)cc1 (configuration not stated) | 1.3 | 2.1 | -1.9 | 1.7 | 1.8 | -5.7
O=C(O)CC(SCC(=O)Nc1ccccc1)C(=O)O (configuration not stated) | 22.0* | 0.5 | 5.8 | -2.0 | 1.1 | -12.3
CCCCNC(=O)c1ccc2nc(CC)c(N(CC)CCN(C)C)n2c1 | 1.6 | 0.4 | -1.9 | 8.4 | 1.0 | 3.2
Cc1ccc(C)c(C(O)c2ncc(-c3ccc(F)cc3)[nH]2)c1 (configuration not stated) | 2.9 | 2.1 | -5.2 | 6.2 | 2.6 | -8.5
CCc1nc2ccc(C(=O)NC3CCN(Cc4ccccc4)CC3)cn2c1N(C)Cc1cc2ccccc2s1 | -10.5 | 12.2 | -6.0 | 14.8 | -1.8 | 8.8
CCOc1cc(/C=C2/SC(=S)N(Cc3ccccc3)C2=O)ccc1O | -5.8 | 26.4 | -0.7 | 26.5 | 42.2* | 26.1
